The subject of assay [1] is Human immunodeficiency virus 1. Description: Antiviral activity against HIV1 by cell-based assay. It is filed as functional, organism-based. The method, boiled down: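 Cytoprotection assay: CEM-SS cells or human PBMCs mixed with HIV-1 strain IIIB or RF in presence of compound, 6 days. Virus pre-titered to give 70–95% loss of viability in virus-control wells; cell, toxicity and colorimetric controls included. Viability by MTS or XTT dye reduction; EC50 = concentration inhibiting virus replication by 50%.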

The nature of assay [2]: Inhibition of HIV reverse transcriptase. More on the design: species or system Human immunodeficiency virus. The method, boiled down: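 Scintillation proximity assay: beads carry a biotin-linked poly(A) template with oligo(T) primer. Reaction incubated 3 h at 37 °C, stopped with stop buffer, counted 1 min per sample on a beta counter; IC50 reported.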
The nature of assay [3]: Inhibition of HIV integrase expressed in Escherichia coli BL21. More on the design: species or system Human immunodeficiency virus. In outline:
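IN made in E. coli BL21(DE3) by IPTG induction. 600 nM IN stock in 10 mM HEPES pH 7.5, 10 mM MnCl2, 1 mM DTT, 10% glycerol, BSA, Brij-35, preincubated with compound or DMSO 10 min at room temperature. Reaction started with annealed 5'-biotin/3'-cy5 duplex (50 nM stock), 2 h at 37 °C. Product captured on streptavidin plate, washed with NaOH denaturing buffer, eluted in formamide, fluorescence read.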

The term EC50 denotes the concentration that produces a half-maximal response. The low end stands for an effect from little substance, the high end for a need for much substance. By IC50 is commonly meant the concentration that inhibits the measured activity by half. `CC(C)Nc1cccnc1N1CCN(C(=O)c2cc3cc(C(=O)/C=C(\O)C(=O)O)ccc3[nH]2)CC1`: the EC50 in assay [1] was found to be 0.52 µM. Moreover, the concentration for half-maximal inhibition (IC50) came to 0.0059 µM in assay [2] and 11 µM in assay [3].
In assay [1], `CC(C)Nc1cccnc1N1CCN(C(=O)c2[nH]c3ccc(C(=O)/C=C(\O)C(=O)O)cc3c2Br)CC1` registered an EC50 of 0.79 µM. For the same molecule, the IC50 was determined as 0.12 µM in assay [2] and 3.9 µM in assay [3].
For `CC(C)Nc1cccnc1N1CCN(C(=O)c2[nH]c3ccc(C(=O)/C=C(\O)C(=O)O)cc3c2Cl)CC1`, in that order: 0.98 µM, 1.1 µM and 4.7 µM.
On to `CC(C)Nc1cccnc1N1CCN(C(=O)c2[nH]c3c(C(=O)/C=C(\O)C(=O)O)cccc3c2Cl)CC1`, for which the EC50 in assay [1] is greater than 10 µM. In addition, the IC50 in assay [2] and in assay [3] was greater than 100 µM in each case.
Take `CC(C)Nc1cccnc1N1CCN(C(=O)c2cc3cc(NS(C)(=O)=O)ccc3[nH]2)CC1` [DELAVIRDINE]: the concentration giving a half-maximal response (EC50) in assay [1] came out at 0.021 µM. In addition, the values for the IC50 in assay [2] and in assay [3] were 0.036 µM and greater than 100 µM, respectively.
`CC(C)Nc1cccnc1N1CCN(C(=O)c2[nH]c3c(C(=O)/C=C(\O)C(=O)O)cccc3c2Br)CC1` had a concentration for a half-maximal effect (EC50) in assay [1] greater than 10 µM. Besides, the IC50 in assay [2] was greater than 100 µM; in assay [3], 75 µM.
On to `CC(C)Nc1cccnc1N1CCN(C(=O)c2cc3cccc(C(=O)/C=C(\O)C(=O)O)c3[nH]2)CC1`, for which the EC50 in assay [1] is greater than 10 µM. Further, the IC50 in assay [2] and in assay [3] was greater than 100 µM each time.

The values are drawn from ChEMBL document CHEMBL1157165, “Design and synthesis of dual inhibitors of HIV reverse transcriptase and integrase: introducing a diketoacid functionality into delavirdine” (Bioorg Med Chem, 2008).
